Assay results taken from ChEMBL document CHEMBL4811241, “Revisiting Pyrazolo[3,4-d]pyrimidine Nucleosides as Anti-Trypanosoma cruzi and Antileishmanial Agents” (J Med Chem, 2021).
pIC50: −log10 of the molar value.

Legend:
Leishmania infantum = experiment: Antileishmanial activity against amastigote form of Leishmania infantum MHOM/MA(BE)/67 infected in Swiss mouse peritoneal macrophages assessed as reduction in parasite growth treated at 2 hrs post-infection and measured after 5 days by Giemsa staining based microscopic analysis; type: functional, organism-based; conditions: MHOM/MA(BE)/67, Peritoneal macrophage
In short: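 Swiss mouse peritoneal macrophages, harvested after 2-day potato-starch stimulation, infected 48 h after plating; compounds added 2 h post-infection.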

[1] = Selectivity index, ratio of CC50 for human MRC-5 SV2 cells to IC50 for antitrypanosomal activity against nifurtimox-sensitive Trypanosoma cruzi Tulahuen CL2 infected in human MRC-5 SV2 cells; type: toxicity, cell-based; conditions: read-out: Ratio CC50/IC50
In short: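 Ratio of MRC-5SV2 CC50 (3-day resazurin assay) to IC50 against T. cruzi amastigotes in MRC-5SV2 cells (7-day CPRG assay).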

[2] = Cytotoxicity against Swiss mouse peritoneal macrophages assessed as cell detachment, lysis and granulation measured after 5 days by microscopic analysis; type: cell-based, Peritoneal macrophage; conditions: time 5 day
In short: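 Scored within the Leishmania macrophage assay over 5 days: detachment, lysis and granulation judged semi-quantitatively by microscopy across at least 500 cells. CC50 derived from % reduction in normal cells versus untreated wells.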

Trypanosoma cruzi = experiment: Antitrypanosomal activity against nifurtimox-sensitive Trypanosoma cruzi Tulahuen CL2 infected in human MRC-5 SV2 cells assessed as inhibition of parasite growth measured after 7 days by spectrophotometric analysis; type: functional, organism-based; conditions: Tulahuen CL2, MRC-5 SV2, 168 h
[3] = Cytotoxicity against human MRC-5 SV2 cells assessed as reduction in cell growth measured after 3 days by resazurin dye based fluorometric analysis; conditions: time 3 day

Structure (SMILES)	pIC50 (Leishmania infantum)	selectivity ratio [1]	CC50 at 120 h [2] [µM]	pIC50 (Trypanosoma cruzi)	CC50 at 72 h [3] [µM]
Nc1ncnc2c1c(-c1ccc(OC(F)(F)F)cc1)nn2[C@@H]1O[C@H](CO)[C@@H](O)[C@H]1O	< 4.19	> 4	> 64	4.81	> 64
Nc1ncnc2c1c(C(=O)N1CCCC1)nn2[C@@H]1O[C@H](CO)[C@@H](O)[C@H]1O	< 4.19	–	> 64	< 4.19	> 64
Cn1cc(-c2nn([C@@H]3O[C@H](CO)[C@@H](O)[C@H]3O)c3ncnc(N)c23)cn1	< 4.19	> 1	> 64	4.34	> 64
Nc1ncnc2c1c(-c1ccc(Cl)c(C(F)(F)F)c1)nn2[C@@H]1O[C@H](CO)[C@@H](O)[C@H]1O	< 4.19	> 1	> 64	4.36	> 64
O=c1[nH]cnc2c1cnn2[C@@H]1O[C@H](CO)C[C@H]1O	< 4.19	–	> 64	< 4.19	> 64
Nc1ncnc2c1c(Oc1ccc(Cl)cc1)nn2[C@@H]1O[C@H](CO)[C@@H](O)[C@H]1O	< 4.19	–	> 64	< 4.19	> 64
Cc1cc(-c2nn([C@@H]3O[C@H](CO)[C@@H](O)[C@H]3O)c3ncnc(N)c23)ccc1Cl	< 4.19	> 79	> 64	6.09	> 64
COc1cc(-c2nn([C@@H]3O[C@H](CO)[C@@H](O)[C@H]3O)c3ncnc(N)c23)ccc1Cl	< 4.19	> 56	> 64	5.94	> 64
N#Cc1ccc(-c2nn([C@@H]3O[C@H](CO)[C@@H](O)[C@H]3O)c3ncnc(N)c23)cc1	< 4.19	> 2	> 64	4.49	> 64
O=c1[nH]cnc2c1cnn2[C@@H]1O[C@H](CO)[C@@H](F)[C@H]1O	< 4.19	–	> 64	< 4.19	> 64
Cc1cc(Cl)ccc1-c1nn([C@@H]2O[C@H](CO)[C@@H](O)[C@H]2O)c2ncnc(N)c12	< 4.19	> 17	> 64	5.42	> 64
N#Cc1cc(-c2ccc(-c3nn([C@@H]4O[C@H](CO)[C@@H](O)[C@H]4O)c4ncnc(N)c34)cc2C#N)ccc1Cl	< 4.19	–	> 64	< 4.19	> 64
Nc1ncnc2c1c(C(F)(F)F)nn2[C@@H]1O[C@H](CO)[C@@H](O)[C@H]1O	< 4.19	< 1	> 64	4.57	13.3
Nc1ncnc2c1c(C(=O)NCc1ccccc1)nn2[C@@H]1O[C@H](CO)[C@@H](O)[C@H]1O	< 4.19	–	> 64	< 4.19	> 64
Nc1ncnc2c1c(-c1ccc([N+](=O)[O-])cc1)nn2[C@@H]1O[C@H](CO)[C@@H](O)[C@H]1O	< 4.19	> 6	> 64	4.99	> 64
Nc1ncnc2c1c(-c1ccc(Cl)cc1)nn2[C@@H]1O[C@H](CO)C[C@H]1O	< 4.19	> 61	> 64	5.98	> 64
Nc1ncnc2c1c(-c1ccc(Cl)c(F)c1)nn2[C@@H]1O[C@H](CO)[C@@H](O)[C@H]1O	< 4.19	> 54	> 64	5.92	> 64
Nc1ncnc2c1c(-c1ccc(F)cc1)nn2[C@@H]1O[C@H](CO)[C@@H](O)[C@H]1O	< 4.19	> 19	> 64	5.47	> 64
CCOc1cc(-c2nn([C@@H]3O[C@H](CO)[C@@H](O)[C@H]3O)c3ncnc(N)c23)ccc1Cl	< 4.19	> 1	> 64	4.34	> 64
Nc1ncnc2c1cnn2[C@H]1C[C@H](O)[C@@H](CO)O1	< 4.19	–	> 64	< 4.19	> 64
CNC(=O)c1nn([C@@H]2O[C@H](CO)[C@@H](O)[C@H]2O)c2ncnc(N)c12	< 4.19	16	> 64	5.40	> 64
Nc1ncnc2c1c(-c1nnn[nH]1)nn2[C@@H]1O[C@H](CO)[C@@H](O)[C@H]1O	< 4.19	–	> 64	< 4.19	> 64
Nc1ncnc2c1c(Br)nn2[C@@H]1O[C@H](CO)C[C@H]1O	< 4.19	–	> 64	4.41	2.2

Structure (SMILES)	pIC50 (Leishmania infantum)	selectivity ratio [1]	CC50 at 120 h [2] [µM]	pIC50 (Trypanosoma cruzi)	CC50 at 72 h [3] [µM]
Nc1ncnc2c1c(N1CCCC1)nn2[C@@H]1O[C@H](CO)[C@@H](O)[C@H]1O	< 4.19	–	> 64	< 4.19	> 64
Nc1ncnc2c1c(-c1ccc(Cl)c(Cl)c1)nn2[C@@H]1O[C@H](CO)[C@@H](O)[C@H]1O	< 4.19	> 23	> 64	5.55	> 64
O=c1[nH]cnc2c1c(Br)nn2[C@@H]1O[C@H](CO)[C@@H](F)[C@H]1O	< 4.19	–	> 64	< 4.19	> 64
CCCCCCCCCCCCCCCCOP(=O)([O-])OCC[N+](C)(C)C [MILTEFOSINE]	5.13	–	–	–	–
N#Cc1cc(-c2nn([C@@H]3O[C@H](CO)[C@@H](O)[C@H]3O)c3ncnc(N)c23)ccc1Cl	< 4.19	–	> 64	< 4.19	> 64
COc1ccc(-c2nn([C@@H]3O[C@H](CO)[C@@H](O)[C@H]3O)c3ncnc(N)c23)cc1	< 4.19	> 4	> 64	4.74	> 64
Nc1ncnc2c1cnn2[C@@H]1O[C@H](CO)C[C@H]1O	< 4.19	–	> 64	< 4.19	> 64
O=c1[nH]cnc2c1c(Br)nn2[C@@H]1O[C@H](CO)C[C@H]1O	< 4.19	–	> 64	< 4.19	> 64
Nc1ncnc2c1c(Br)nn2[C@H]1C[C@H](O)[C@@H](CO)O1	< 4.19	–	> 64	4.27	24.9
Nc1ncnc2c1cnn2[C@@H]1O[C@H](CO)[C@@H](F)[C@H]1O	< 4.19	–	> 64	< 4.19	> 64
Nc1ncnc2c1c(-c1ccc(F)c(Cl)c1)nn2[C@@H]1O[C@H](CO)[C@@H](O)[C@H]1O	< 4.19	> 14	> 64	5.33	> 64
Nc1ncnc2c1c(-c1cccs1)nn2[C@@H]1O[C@H](CO)[C@@H](O)[C@H]1O	< 4.19	3	> 64	4.98	32
Cc1csc(-c2nn([C@@H]3O[C@H](CO)[C@@H](O)[C@H]3O)c3ncnc(N)c23)c1	< 4.19	> 2	> 64	4.49	> 64
CC(C)c1nn([C@@H]2O[C@H](CO)[C@@H](O)[C@H]2O)c2ncnc(N)c12	< 4.19	< 1	> 64	< 4.19	10.6
CC(C)(C)c1ccc(-c2nn([C@@H]3O[C@H](CO)[C@@H](O)[C@H]3O)c3ncnc(N)c23)cc1	< 4.19	–	> 64	< 4.19	> 64
Nc1ncnc2c1c(CCc1ccccc1)nn2[C@@H]1O[C@H](CO)[C@@H](O)[C@H]1O	< 4.19	> 1	> 64	4.28	> 64
Nc1ncnc2c1c(-c1ccc(Cl)s1)nn2[C@@H]1O[C@H](CO)[C@@H](O)[C@H]1O	< 4.19	14	> 64	5.59	47.3
Oc1ncnc2[nH]nc(Br)c12	< 4.19	–	> 64	< 4.19	> 64
O=c1[nH]cnc2c1c(Br)nn2[C@@H]1O[C@H](CO)[C@@H](O)[C@H]1O	< 4.19	–	> 64	< 4.19	> 64
Nc1ncnc2c1c(CN1CCOCC1)nn2[C@@H]1O[C@H](CO)[C@@H](O)[C@H]1O	< 4.19	–	> 64	< 4.19	> 64
CCc1nn([C@@H]2O[C@H](CO)[C@@H](O)[C@H]2O)c2ncnc(N)c12	< 4.19	–	> 64	< 4.19	> 64
Nc1ncnc2c1c(C1CC1)nn2[C@@H]1O[C@H](CO)[C@@H](O)[C@H]1O	< 4.19	–	> 64	< 4.19	> 64
